Results reported in ChEMBL document CHEMBL5724801, “EUbOPEN Chemogenomics Library - Multiplex” (2024).
Values joined by “and” are separate entries in the source; they are usually repeats but may differ in a detail not shown here. Equal values may be shown once.

Test system: U2OS
Assay: Multiplex assay against U2OS
Assay type: toxicity, cell-based
Conditions: human
Summary of the method: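 Live cells were stained at seeding with Hoechst33342, BioTracker Green Microtubule Cytoskeleton Dye, MitoTracker Red and Annexin V Alexa Fluor 680. Following compound addition, they were imaged on a CQ1 microscope at 37°C and 5% CO2 and gated by CellPathfinder machine learning into Hoechst high-intensity objects or normal cells, with normal cells split into healthy, pyknosed or fragmented nuclei and pyknosed cells into mitotic or apoptotic. Tubulin, mitochondrial-mass and membrane-permeability phenotypes are per cents of healthy-nucleus cells.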

[1] = 12 h, 1 µM, compound concentration 1 uM
[2] = 12 h, 10 µM, compound concentration 10 uM
[3] = 24 h, 1 µM, compound concentration 1 uM
[4] = 24 h, 10 µM, compound concentration 10 uM
[5] = 48 h, 1 µM, compound concentration 1 uM
[6] = 48 h, 10 µM, compound concentration 10 uM

## CC1(COc2ccc3c(c2)ncn3-c2ccc3cccc(N4CCC(N)CC4)c3n2)COC1 [CRENOLANIB]
[1]
  Population Apoptotic (%): 58% and 25%
  Population Fragmented Nuclei (%): 36% and 28%
  Population Healthy Nuclei (%): 50% and 60%
  Population Hoechst High Intensity Objects (%): 9% and 13%
  Population Membrane Permeable-Phenotype (%): 87% and 82%
  Population Mitochondria Different-Phenotype (%): 51% and 73%
  Population Mitotic Cells (%): 41% and 75%
  Population Normal (%): 90% and 86%
  Population Pyknosed Nuclei (%): 13% and 10%
  Population Tubulin-Different-Phenotype (%): 92% and 88%
  Total Cell Count: 143 and 86
[2]
  Population Apoptotic (%): 81% and 92%
  Population Fragmented Nuclei (%): 43% and 37%
  Population Healthy Nuclei (%): 11% and 21%
  Population Hoechst High Intensity Objects (%): 21% and 24%
  Population Membrane Permeable-Phenotype (%): 76% and 47%
  Population Mitochondria Different-Phenotype (%): 80% and 76%
  Population Mitotic Cells (%): 18% and 7%
  Population Normal (%): 78% and 75%
  Population Pyknosed Nuclei (%): 44% and 41%
  Population Tubulin-Different-Phenotype (%): 88% and 85%
  Total Cell Count: 274
[3]
  Population Apoptotic (%): 71% and 54%
  Population Fragmented Nuclei (%): 39% and 25%
  Population Healthy Nuclei (%): 45% and 62%
  Population Hoechst High Intensity Objects (%): 9% and 10%
  Population Membrane Permeable-Phenotype (%): 71% and 67%
  Population Mitochondria Different-Phenotype (%): 62% and 67%
  Population Mitotic Cells (%): 28% and 45%
  Population Normal (%): 90% and 89%
  Population Pyknosed Nuclei (%): 14% and 12%
  Population Tubulin-Different-Phenotype (%): 87% and 72%
  Total Cell Count: 156 and 98
[4]
  Population Apoptotic (%): 93% and 100%
  Population Fragmented Nuclei (%): 46% and 53%
  Population Healthy Nuclei (%): 8% and 11%
  Population Hoechst High Intensity Objects (%): 37% and 36%
  Population Membrane Permeable-Phenotype (%): 42% and 44%
  Population Mitochondria Different-Phenotype (%): 50% and 77%
  Population Mitotic Cells (%): 6% and 0%
  Population Normal (%): 62% and 63%
  Population Pyknosed Nuclei (%): 45% and 34%
  Population Tubulin-Different-Phenotype (%): 50% and 77%
  Total Cell Count: 254
[5]
  Population Apoptotic (%): 88% and 62%
  Population Fragmented Nuclei (%): 41% and 37%
  Population Healthy Nuclei (%): 43% and 48%
  Population Hoechst High Intensity Objects (%): 8% and 4%
  Population Membrane Permeable-Phenotype (%): 35% and 53%
  Population Mitochondria Different-Phenotype (%): 40% and 37%
  Population Normal (%): 91% and 95%
  Population Pyknosed Nuclei (%): 14% and 13%
  Population Tubulin-Different-Phenotype (%): 44% and 51%
  Total Cell Count: 186
[6]
  Population Apoptotic (%): 100%
  Population Fragmented Nuclei (%): 51% and 57%
  Population Healthy Nuclei (%): 11% and 13%
  Population Hoechst High Intensity Objects (%): 42% and 29%
  Population Membrane Permeable-Phenotype (%): 43% and 50%
  Population Mitochondria Different-Phenotype (%): 37% and 35%
  Population Mitotic Cells (%): 0%
  Population Normal (%): 58% and 70%
  Population Pyknosed Nuclei (%): 37% and 28%
  Population Tubulin-Different-Phenotype (%): 56% and 28%
  Total Cell Count: 250 and 144

## Cc1cc(C(C#N)c2ccc(Cl)cc2)c(Cl)cc1NC(=O)c1cc(I)cc(I)c1O (centres undefined) [CLOSANTEL]
[1]
  Population Apoptotic (%): 40% and 50%
  Population Fragmented Nuclei (%): 1.13% and 2.08%
  Population Healthy Nuclei (%): 90.4% and 86.81%
  Population Hoechst High Intensity Objects (%): 0.19% and 0%
  Population Membrane Permeable-Phenotype (%): 0.62% and 4.8%
  Population Mitochondria Different-Phenotype (%): 0.42% and 3.2%
  Population Mitotic Cells (%): 60% and 50%
  Population Normal (%): 99.81% and 100%
  Population Pyknosed Nuclei (%): 8.47% and 11.11%
  Population Tubulin-Different-Phenotype (%): 1.46% and 0.8%
[2]
  Population Apoptotic (%): 37.5% and 50%
  Population Fragmented Nuclei (%): 1.14% and 4.88%
  Population Healthy Nuclei (%): 93.39% and 81.71%
  Population Hoechst High Intensity Objects (%): 0%
  Population Membrane Permeable-Phenotype (%): 0.98% and 2.99%
  Population Mitochondria Different-Phenotype (%): 0.49% and 8.96%
  Population Mitotic Cells (%): 62.5% and 50%
  Population Normal (%): 100%
  Population Pyknosed Nuclei (%): 5.47% and 13.41%
  Population Tubulin-Different-Phenotype (%): 0.73% and 2.24%
  Total Cell Count: 439 and 164
[3]
  Population Apoptotic (%): 40% and 43.75%
  Population Fragmented Nuclei (%): 1.65% and 4.19%
  Population Healthy Nuclei (%): 90.1% and 86.23%
  Population Hoechst High Intensity Objects (%): 0%
  Population Membrane Permeable-Phenotype (%): 0.61% and 5.56%
  Population Mitochondria Different-Phenotype (%): 0.46% and 6.25%
  Population Mitotic Cells (%): 60% and 56.25%
  Population Normal (%): 100%
  Population Pyknosed Nuclei (%): 8.25% and 9.58%
  Population Tubulin-Different-Phenotype (%): 0.46% and 1.39%
[4]
  Population Apoptotic (%): 33.33% and 40%
  Population Fragmented Nuclei (%): 1.76% and 4.91%
  Population Healthy Nuclei (%): 88.75% and 83.93%
  Population Hoechst High Intensity Objects (%): 0%
  Population Membrane Permeable-Phenotype (%): 0% and 2.66%
  Population Mitochondria Different-Phenotype (%): 0% and 4.26%
  Population Mitotic Cells (%): 66.67% and 60%
  Population Normal (%): 100%
  Population Pyknosed Nuclei (%): 9.49% and 11.16%
  Population Tubulin-Different-Phenotype (%): 0.4% and 1.06%
  Total Cell Count: 569 and 224
[5]
  Population Apoptotic (%): 45.67% and 45.95%
  Population Fragmented Nuclei (%): 3.15% and 4.35%
  Population Healthy Nuclei (%): 87.31% and 83.28%
  Population Hoechst High Intensity Objects (%): 0%
  Population Membrane Permeable-Phenotype (%): 0.6% and 2.01%
  Population Mitochondria Different-Phenotype (%): 0% and 6.02%
  Population Mitotic Cells (%): 54.33% and 54.05%
  Population Normal (%): 100%
  Population Pyknosed Nuclei (%): 9.53% and 12.37%
  Population Tubulin-Different-Phenotype (%): 0.77% and 0%
[6]
  Population Apoptotic (%): 36.05% and 34.09%
  Population Fragmented Nuclei (%): 2.74% and 3.02%
  Population Healthy Nuclei (%): 89.14% and 85.93%
  Population Hoechst High Intensity Objects (%): 0.09% and 0%
  Population Membrane Permeable-Phenotype (%): 0.42% and 1.17%
  Population Mitochondria Different-Phenotype (%): 0.11% and 4.97%
  Population Mitotic Cells (%): 63.95% and 65.91%
  Population Normal (%): 99.91% and 100%
  Population Pyknosed Nuclei (%): 8.12% and 11.06%
  Population Tubulin-Different-Phenotype (%): 0.32% and 0.88%
  Total Cell Count: 1060 and 398

## Cc1ccc(/C(=C\CN2CCCC2)c2ccccn2)cc1 [TRIPROLIDINE]
[1]
  Population Apoptotic (%): 85%
  Population Fragmented Nuclei (%): 29% and 18%
  Population Healthy Nuclei (%): 61% and 70%
  Population Hoechst High Intensity Objects (%): 2% and 3%
  Population Membrane Permeable-Phenotype (%): 4% and 6%
  Population Mitochondria Different-Phenotype (%): 2% and 1%
  Population Mitotic Cells (%): 15% and 14%
  Population Normal (%): 97% and 96%
  Population Pyknosed Nuclei (%): 8% and 11%
  Population Tubulin-Different-Phenotype (%): 1% and 5%
  Total Cell Count: 244 and 126
[2]
  Population Apoptotic (%): 87% and 75%
  Population Fragmented Nuclei (%): 25% and 15%
  Population Healthy Nuclei (%): 64% and 77%
  Population Hoechst High Intensity Objects (%): 3% and 0%
  Population Membrane Permeable-Phenotype (%): 29% and 14%
  Population Mitochondria Different-Phenotype (%): 23% and 18%
  Population Mitotic Cells (%): 12% and 25%
  Population Normal (%): 96% and 99%
  Population Pyknosed Nuclei (%): 9% and 7%
  Population Tubulin-Different-Phenotype (%): 24% and 15%
  Total Cell Count: 264 and 114
[3]
  Population Apoptotic (%): 89% and 81%
  Population Fragmented Nuclei (%): 23% and 20%
  Population Healthy Nuclei (%): 66% and 68%
  Population Hoechst High Intensity Objects (%): 1% and 4%
  Population Membrane Permeable-Phenotype (%): 4% and 9%
  Population Mitochondria Different-Phenotype (%): 3% and 6%
  Population Mitotic Cells (%): 10% and 18%
  Population Normal (%): 98% and 96%
  Population Pyknosed Nuclei (%): 9% and 11%
  Population Tubulin-Different-Phenotype (%): 2% and 5%
  Total Cell Count: 297 and 150
[4]
  Population Apoptotic (%): 75% and 78%
  Population Fragmented Nuclei (%): 27% and 19%
  Population Healthy Nuclei (%): 62% and 70%
  Population Hoechst High Intensity Objects (%): 2% and 1%
  Population Membrane Permeable-Phenotype (%): 12% and 11%
  Population Mitochondria Different-Phenotype (%): 15% and 13%
  Population Mitotic Cells (%): 24% and 21%
  Population Normal (%): 97% and 98%
  Population Pyknosed Nuclei (%): 10% and 9%
  Population Tubulin-Different-Phenotype (%): 8% and 6%
  Total Cell Count: 320 and 149
[5]
  Population Apoptotic (%): 86% and 76%
  Population Fragmented Nuclei (%): 17%
  Population Healthy Nuclei (%): 73% and 75%
  Population Hoechst High Intensity Objects (%): 2% and 3%
  Population Membrane Permeable-Phenotype (%): 3% and 5%
  Population Mitochondria Different-Phenotype (%): 3%
  Population Mitotic Cells (%): 13% and 23%
  Population Normal (%): 97% and 96%
  Population Pyknosed Nuclei (%): 9% and 6%
  Population Tubulin-Different-Phenotype (%): 3% and 4%
  Total Cell Count: 398 and 209
[6]
  Population Apoptotic (%): 86% and 89%
  Population Fragmented Nuclei (%): 24% and 15%
  Population Healthy Nuclei (%): 65% and 74%
  Population Hoechst High Intensity Objects (%): 2% and 4%
  Population Membrane Permeable-Phenotype (%): 11% and 9%
  Population Mitochondria Different-Phenotype (%): 8%
  Population Mitotic Cells (%): 13% and 10%
  Population Normal (%): 97% and 95%
  Population Pyknosed Nuclei (%): 9%
  Population Tubulin-Different-Phenotype (%): 7% and 6%
  Total Cell Count: 453 and 203
